An excerpt weighted towards active compounds, which were near 0.72% of everything screened.
bIAP act: bovine intestinal alkaline phosphatase activators, primary screen, biochemical, bovine IAP, CDP-star luminescence; 200,000 tested, 0.17% active; activation factor at 20 µM; purified bovine IAP, 30 min; hits give high values; fold of DMSO-control signal, blank-subtracted;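 active = activation factor of 2 or more at 20 µM, a signal rise over negative controls twice the positive control's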
hIAP block: human IAP inhibitors, primary screen, biochemical, luminescence, uHTS; purified IAP, CDP-Star luminescence, 30 min; inhibition, % at 10 µM; 330,000 tested, 0.12% active; AID 2544, 2010;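 active = inhibition reaching a set limit with compound at 10 µM in the primary screen, cut at about 35% in these data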;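 also: plate controls were DMSO wells with enzyme for no effect and no-enzyme buffer wells for full effect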
Target sequence (P09923 whole entry, looked up): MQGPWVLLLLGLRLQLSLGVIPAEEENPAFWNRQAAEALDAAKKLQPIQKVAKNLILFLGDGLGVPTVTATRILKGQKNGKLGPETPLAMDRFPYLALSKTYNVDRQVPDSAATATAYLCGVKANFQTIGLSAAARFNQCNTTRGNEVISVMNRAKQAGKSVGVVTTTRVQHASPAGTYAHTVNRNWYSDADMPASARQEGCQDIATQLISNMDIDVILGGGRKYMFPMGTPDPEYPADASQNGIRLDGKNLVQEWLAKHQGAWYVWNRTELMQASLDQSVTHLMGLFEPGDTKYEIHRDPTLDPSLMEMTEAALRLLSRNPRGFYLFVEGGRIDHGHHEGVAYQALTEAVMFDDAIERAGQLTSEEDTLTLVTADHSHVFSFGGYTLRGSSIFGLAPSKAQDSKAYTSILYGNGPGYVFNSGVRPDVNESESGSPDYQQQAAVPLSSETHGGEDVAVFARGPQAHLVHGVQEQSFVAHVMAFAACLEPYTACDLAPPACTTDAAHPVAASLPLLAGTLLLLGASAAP
mIAP activ: activators of mouse IAP, primary screen, biochemical, luminescence, uHTS; intestinal alkaline phosphatase [Mus musculus]; muIAP, CDP-Star luminescence, 30 min; hits give high values; 1 = vehicle-only enzyme signal, 0 = enzyme-free wells; activation factor at 10 µM; 330,000 tested, 0.24% active; AID 2805, 2010;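 active = activation factor of at least 2 at 20 µM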
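Assay system: mouse IAP enzyme / Compound: DMSO-dissolved test compounds / Timing: 30 min, room temperature / Measured by: luminescence from enzymatic CDP-Star hydrolysis / Control set: DMSO-only wells, enzyme-free buffer wells as negative control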
hIAP activ: human IAP activators, primary screen, biochemical, luminescence, uHTS. purified human IAP, CDP-Star luminescence, 30 min; hits give high values; 1 = vehicle-only enzyme, 0 = enzyme-free background. activation factor at 10 µM. 330,000 tested, 0.16% active. Intestinal-type alkaline phosphatase (Homo sapiens), P09923;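 active = activation factor of the enzyme at least 2-fold when tested at 20 µM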
mIAP block: inhibitors of mouse IAP, primary screen, biochemical, luminescence, uHTS | 330,000 tested, 0.2% active | inhibition, % at 10 µM | intestinal alkaline phosphatase [Mus musculus] | purified mouse IAP, CDP-Star luminescence, 30 min;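 active = inhibition of at least 40% at 10 µM in the primary screen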;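 also: plate controls were DMSO with enzyme for no effect and no enzyme wells for full effect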
bIAP inh: bovine intestinal alkaline phosphatase inhibitors, primary screen, selectivity assay for TNAP inhibitor project, biochemical, bovine IAP, CDP-star luminescence; purified bovine IAP, 30 min; inhibition, % at 20 µM; 190,000 tested, under 10 active; AID 1019, 2008;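 active = over 50% inhibition of intestinal alkaline phosphatase at 20 µM in the single-dose screen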
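Assay system: bovine IAP enzyme; medium: DEA buffer 100 mM, pH 9.8, with MgCl2 1.0 mM, ZnCl2 0.02 mM; doses: 20 µM single dose; incubation: enzyme reaction for 30 min at room temperature; detection: CDP-star luminescence signal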
Numbers without * were called inactive; i = inactive; x = not tested or not shown.

SMILES | bIAP act | hIAP block | mIAP activ | hIAP activ | mIAP block | bIAP inh
COc1ccc(C[C@H]2CN3C(=NC[C@H]3Cc3ccccc3)N2CCNC(=O)CCC2CCCCC2)cc1 | 2.4* | -1 | 1 | 1 | -5 | -140
Cn1cc(C(=O)C(F)(F)F)c2ccccc21 | 1 | -24 | 0.95 | 1.2 | 5 | -3
O=C(CCCc1ccccc1)Nc1ccnn1C1CCN(Cc2ccccc2)CC1 | x | -95 | 1.6 | 1.9 | -56 | x
COc1cccc(NC(=O)NC2CCN(Cc3nnnn3Cc3ccc4c(c3)OCO4)CC2)c1 | x | -48 | 2.5* | 1.5 | -150 | x
CCn1nc(C)c(/C=N\NC(=O)c2ccc3c(c2)OCO3)c1C | 1 | -7 | 0.95 | 1.1 | 5 | 4
CC(C)CCCCCCNC(=S)Nc1ccc(S(=O)(=O)N2CCOCC2)cc1 | 0.9 | 6 | 2.2* | 0.94 | -125 | 6
Cc1ccc(S(=O)(=O)N(C)C)cc1NC(=S)NC(C)CCCC(C)C (centres undefined) | 1.4 | -35 | 3.9* | 1.4 | -290 | -44
C/C(=N\NC(=O)C1CCCC1)c1ccc(C(C)C)cc1 | x | -13 | 1 | 1.1 | -3 | x
N#Cc1sc2nc(C3CC3)cc(-c3ccccc3)c2c1N | 0.9 | -29 | 1.1 | 1.3 | -14 | 15
Cc1ccc(-n2ncc3c(NCc4ccco4)ncnc32)c(C)c1 | 0.9 | -19 | 1.1 | 1.2 | -9 | 11
S=c1[nH]nc(-c2cc(-c3ccccc3)n[nH]2)n1/N=C/c1c(Cl)cccc1Cl | x | -67 | 0.92 | 1.7 | 8 | x
CCC(C(=O)NC1CCCC1)N(Cc1cccs1)C(=O)Cn1nnc(-c2ccc(OC)c(OC)c2)n1 (centres undefined) | 0.9 | -29 | 2.1* | 1.3 | -109 | 6
CCc1ccccc1NC(=S)NCCSc1ccc(Cl)cc1 | 0.5 | 19 | 2* | 0.81 | -102 | x
CCCCCCCCNc1ncnc2ccccc12 | 9* | 23 | 1.2 | 0.77 | -22 | i
COc1ccc(S(=O)(=O)N(C)C[C@H]2Oc3ccc(NC(=O)Nc4ccc5c(c4)OCO5)cc3C(=O)N([C@H](C)CO)C[C@@H]2C)cc1 | x | -4 | 2.3* | 1 | -129 | x
O=C(Nc1ccc(Cl)c(Cl)c1)Nc1cc(C(=O)NC2CC2)ccc1Cl | 1 | -15 | 2.2* | 1.1 | -116 | 3
CC(=O)Nc1cccc(-c2csc(N)n2)c1 | 0.9 | -16 | 1.1 | 1.2 | -6 | 6
CCCNC(=O)c1nc(C)n(-c2ccc([N+](=O)[O-])cc2)n1 | 1 | -11 | 0.93 | 1.1 | 7 | -4
CCc1cc(=O)oc2cc(OCc3ccc(C(=O)O)o3)ccc12 | x | -14 | 1 | 1.1 | -3 | x
CCOC(=O)c1cc(CC)sc1/N=C/C1=C(O)CC(C)(C)CC1=O | 1.2 | 1 | 1 | 0.99 | -1 | -23
S=C(NCC1CCCO1)Nc1ccc(Cl)c(Cl)c1 (centres undefined) | 0.9 | 2 | 1.2 | 0.98 | -18 | 10
O=C(NCc1ccc(F)cc1)C1CCCN(C(=O)Nc2ccc(F)cc2)C1 (centres undefined) | x | 9 | 0.95 | 0.91 | 5 | x
O=C(N/N=C/c1ccc(O)cc1)c1cc(C2CC2)[nH]n1 | x | 7 | 1.1 | 0.93 | -7 | x
Cc1cnc(C(=O)OCC(=O)c2ccc(C)s2)cn1 | x | -2 | 0.98 | 1 | 2 | x
OC[C@@H]1[C@@H](c2ccc(Cl)cc2)C(c2ccc(F)cc2)=NN1c1ccccc1 | x | x | 2* | x | -102 | x
SMILES | bIAP act | hIAP block | mIAP activ | hIAP activ | mIAP block | bIAP inh
Cc1cccc(OCC(=O)Nc2ccncc2)c1C | x | -6 | 1.1 | 1.1 | -13 | x
Cc1cc(C)c2c(n1)nn1c(NCCCn3ccnc3)cc(C)nc21 | 2.3* | x | x | x | x | -128
C[C@H](CO)N1C[C@H](C)[C@@H](CN(C)C(=O)NC2CCCCC2)Oc2ccc(NC(=O)Nc3ccc(C(F)(F)F)cc3)cc2C1=O | x | -10 | 2.3* | 1.1 | -130 | x
CCN(CC(=O)NCc1ccc(F)cc1)Cc1nc2ccccc2c(=O)[nH]1 | 2* | -5 | 1.2 | 1 | -15 | -100
Oc1ccccc1/C=N/Nc1cccc2cccnc12 | 2.7* | 1 | 0.82 | 0.99 | 18 | -173
O=S(=O)(c1ccc(N2CCC(c3ccc(Cl)cc3)=N2)cc1)N(CCO)CCO | 2.7* | -6 | 2.2* | 1.1 | -120 | -168
CCOc1ccc2[nH]c3c(NCCC(C)C)ncnc3c2c1 | x | -61 | 2.2* | 1.6 | -122 | x
C=C(NS(=O)(=O)c1ccc(C)cc1)C(=O)OC | x | x | 0.95 | x | 5 | x
CNC[C@@H]1Oc2ccc(NC(=O)Nc3ccccc3)cc2C(=O)N([C@@H](C)CO)C[C@H]1C | x | -8 | 2.3* | 1.1 | -132 | x
Cc1c(CCOC(=O)c2cccc([N+](=O)[O-])c2)sc[n+]1CC(=O)c1ccccc1 | 0.4 | 15 | 0.57 | 0.85 | 43* | x
COc1cc2c(cc1OC)C1=C(C#N)CC/C(=N\S(=O)(=O)c3ccccc3)N1CC2 | 1 | 2 | 1.1 | 0.98 | -8 | -4
Cc1ccc(Oc2c(CO)c(-c3ccccc3)nn2C)cc1 | 0.9 | -11 | 0.99 | 1.1 | 1 | 12
FC(F)(F)c1cccc(NC(=S)NCc2ccccc2)c1 | 0.6 | -23 | 2.2* | 1.2 | -120 | 37
S=C(NCc1ccccc1)NC1CCCc2ccccc21 (centres undefined) | 1 | -4 | 2.6* | 1 | -157 | -3
COc1cc(C[C@@H](C)[C@@H](C)Cc2ccc(O)c(OC)c2)ccc1O | x | 6 | 0.89 | 0.94 | 11 | x
Cc1c(Cl)cccc1NC(=S)NCc1ccccc1Cl | 1.1 | -1 | 2.7* | 1 | -169 | -6
COc1ccc(NC(=O)Nc2ccc3c(c2)C(=O)N([C@H](C)CO)C[C@H](C)[C@@H](CN(C)C(=O)Nc2ccc(OC)cc2)O3)cc1 | x | 2 | 2.3* | 0.98 | -134 | x
O=C(NC1CC2CCCC(C1)N2C1CC1)NC12CC3CC(CC(C3)C1)C2 (centres undefined) | 3.1* | x | x | x | x | -214
CN(C)CCCNS(=O)(=O)c1ccc(N2CCC(c3ccc(Cl)cc3)=N2)cc1 | 2.2* | -18 | 1.9 | 1.2 | -89 | -125
Fc1ccc(NC(=S)NC2CC3CCCC(C2)N3Cc2cccs2)cc1 (centres undefined) | 1.4 | -8 | 2.8* | 1.1 | -181 | -41
